Here are results for one compound from ChEMBL document CHEMBL4622976, “Development of pH/Glutathione-Responsive Theranostic Agents Activated by Glutathione S-Transferase π for Human Colon Cancer” (J Med Chem, 2020).

Each structure is given as a SMILES string. The source made the active and inactive calls. The rule behind the calls is not given here.

Series [1] is described as follows: Toxicity in ip dosed ICR mouse for 14 days. The class given is organism-based. To be noted: in vivo. In a few lines:
(§1)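 Female ICR mice, randomised, n = 10 per group. Single intraperitoneal dose of 240.0, 300.0, 375.0, 468.8 or 585.9 mg/kg, or vehicle. Deaths recorded at 1 h, 4 h, days 1–4 and days 5–14. Body weight, drinking, eating and activity observed over 14 days. Survival percentage taken on day 14; LD50 derived from the dose–mortality data.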

A short description of series [2]: Drug metabolism assessed as GSTpi (unknown origin) mediated compound fluorescence activation at 1 uM in presence of 100 uM serine by HPLC analysis. The format is ADME. To be noted: human. Put shortly: (§2)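 Selectivity test: compound (1 µM) with catalytic GSTπ and each analyte in water with 1% (v/v) DMSO at pH 4.0, 37 °C for 0.5 h. Analytes were cations at 1 mM; amino acids, vitamin C, Na2S and GSH at 100 µM. Readout was fluorescence emission spectra (excitation 440 nm, recorded 450–650 nm).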

Series [3] relates to HT-29. The series can be described thus: Induction of apoptosis in human HT-29 cells assessed as increase in cleaved PARP protein level incubated for 72 hrs by Western blot analysis. The class given is functional, cell-based. In a few lines: (§3)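 HT29 cells (1.5×10^5/mL) were treated for 72 h and lysed. Lysate (0.05 mg/lane) was run on 12% SDS-PAGE and transferred to nitrocellulose. After blocking in 5% non-fat milk, blots were probed for Bax, Bcl-2, cleaved caspase-3, cleaved PARP, LC3, p62 and beclin-1. Levels were normalised to β-actin, and means ± SD taken from three independent assays.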

For series [4], the system named is HT-29. The series can be described thus: Antitumor activity against human HT-29 cells xenografted in nude BALB/c mouse assessed as reduction in tumor volume at 20 mg/kg, ip dosed every day for 21 days. The class given is functional, organism-based. Background: In xenograft studies the graft and the host belong to different species.
The test system of series [5] is HT-29. The series can be described thus: Induction of autophagy in human HT-29 cells assessed as increase in LC3-II protein level incubated for 72 hrs by Western blot analysis. The class given is functional, cell-based. In a few lines:
(§4)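 HT29 cells (1.5×10^5/mL) exposed to compound or vehicle for 72 h, then lysed. Lysates (0.05 mg/lane) run on 12% SDS-PAGE, transferred to nitrocellulose, blocked with 5% non-fat milk and probed for LC3, p62, beclin-1 and β-actin. Bands quantified relative to β-actin, with LC3-II/LC3-I ratio also calculated; means ± SD from three independent assays.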

A short description of series [6]: Drug metabolism assessed as GSTpi (unknown origin) mediated compound fluorescence activation at 1 uM in presence of 100 uM lysine by HPLC analysis. The format is ADME. Particulars: human. In a few lines: as §2
Series [7] is described as follows: Drug localization in colon of intra-operative mouse xenografted with human HT-29/Luc cells at 40 mg/kg, iv measured after 2 hrs post dose by fluorescence imaging assay. The format is ADME, organism-based. To be noted: in vivo. Put shortly: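 Orthotopic model: 1×10^6 HT29/Luc cells were injected into the upper colon of anaesthetised nude mice (5–6 weeks old). Tumours were confirmed by bioluminescence after two weeks. Dosing was 40 mg/kg iv, with whole-body bioluminescence and fluorescence imaging at 2 h under pentobarbital anaesthesia. Organs were then excised and imaged ex vivo (ex/em 430/490 nm).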

Series [8] deals with HT-29. The series can be described thus: Antitumor activity against human HT-29 cells xenografted in nude BALB/c mouse assessed as reduction in tumor volume at 40 mg/kg, ip dosed every day for 21 days. The format is functional, organism-based.
Series [9] concerns HT-29. The series can be described thus: Induction of apoptosis in human HT-29 cells assessed as increase in cleaved caspase-3 protein level incubated for 72 hrs by Western blot analysis. The class given is functional, cell-based. Put shortly:
as §3
On the technique in general: Immunoblotting shows a protein as a band on a membrane.

A short description of series [10]: Toxicity in ICR mouse assessed as induction of abnormality in drinking behavior at 240 mg/kg, ip for 14 days. The format is organism-based. To be noted: in vivo, 336 h. Put shortly: (§5)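 Female ICR mice (n = 10 per group) given a single intraperitoneal dose at 240.0, 300.0, 375.0, 468.8 or 585.9 mg/kg, or vehicle. Deaths recorded at 1 h, 4 h and daily through day 14. Body weight, drinking, eating and activity observed for abnormality; LD50 derived from mortality.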

The test system of series [11] is HepG2. The series can be described thus: Antiproliferative activity against human HepG2 cells by MTT assay. The class given is functional, cell-based. Put shortly: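 MTT assay. Cells were grown in DMEM/RPMI 1640 with 10% FBS, penicillin and streptomycin at 37 °C under 5% CO2. After a PBS wash, cells got 0.5 mg/mL MTT for 3 h at 37 °C. Formazan was dissolved in DMSO and absorbance read at 570 nm. Inhibition was expressed as a percentage and IC50 calculated. Means ± SD come from three separate experiments.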
Background: Formazan colour is commonly taken as a measure of viable cells.

The nature of series [12]: Drug metabolism assessed as GSTpi (unknown origin) mediated compound fluorescence activation at 1 uM in presence of 100 uM glutamate by HPLC analysis. The class given is ADME. Particulars: human. In a few lines:
as §2

A short description of series [13]: Toxicity in ICR mouse assessed as induction of animal death at 240 to 468.8 mg/kg, ip measured after 5 to 14 days. The format is organism-based. Particulars: in vivo. Put shortly:
as §1

Series [14] concerns HT-29. The series can be described thus: Induction of autophagy in human HT-29 cells assessed as reduction in p62 protein level incubated for 72 hrs by Western blot analysis. The format is functional, cell-based. In a few lines:
as §4

The nature of series [15]: Toxicity in ICR mouse assessed as induction of abnormality in eating behavior at 240 mg/kg, ip for 14 days. The class given is organism-based. Particulars: in vivo, 336 h. In a few lines: as §5
The subject of series [16] is HT-29. The series can be described thus: Antitumor activity against human HT-29 cells xenografted in nude BALB/c mouse assessed as reduction in tumor weight at 40 mg/kg, ip dosed every day for 21 days relative to control. The class given is functional. Details: scale not given: the % may be the effect or the level left.
Series [17] can be described thus: Drug metabolism assessed as GSTpi (unknown origin) mediated compound fluorescence activation at 1 uM in presence of 1 mM Cu2+ by HPLC analysis. The format is ADME. Particulars: human. In a few lines:
as §2

The nature of series [18]: Toxicity in ICR mouse assessed as induction of animal death at 240 to 375 mg/kg, ip measured after 3 days. The class given is organism-based. To be noted: in vivo, 72 h. In a few lines: as §1
Series [19] in a line: Drug metabolism assessed as GSTpi (unknown origin) mediated compound fluorescence activation at 1 uM in presence of 100 uM cysteine by HPLC analysis. The format is ADME. To be noted: human. In a few lines:
as §2

The nature of series [20]: Drug uptake in lysosome of human HT-29 cells at 1 uM incubated for 60 mins by Lyso-tracker based confocal fluorescence microscopy. The class given is ADME, subcellular. Particulars: ht-29, 1 h. Put shortly: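 HT29 and CCD841 cells were seeded at 2×10^5 in glass-bottom dishes. They were co-incubated in DMEM with compound (1 µM) and LysoTracker Red DND-99 (1 µM). Confocal imaging used a 40× water objective. Compound channel: 405 nm laser, 480–530 nm filter. LysoTracker channel: 561 nm laser, 580–630 nm filter.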

A short description of series [21]: Drug metabolism assessed as GSTpi (unknown origin) mediated 1-(3,4,5-trimethoxyphenyl)-9H-pyrido[3,4-b]indol-3-amine formation at 40 uM in presence of 0.8 mM GSH by HPLC analysis. The format is ADME. Particulars: human. Put shortly:
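HPLC measurement of amine release after incubating compound (40 µM) with GSH (0.8 mM) and GSTπ or GSTα at 0.03 µg/ml.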

A short description of series [22]: Drug metabolism assessed as GSTpi (unknown origin) mediated compound fluorescence activation at 1 uM in presence of 1 mM Ca2+ by HPLC analysis. To be noted: human. The format is ADME. In a few lines:
as §2

A short description of series [23]: Drug metabolism assessed as GSTpi (unknown origin) mediated compound fluorescence activation at 1 uM in presence of 100 uM Na2S by HPLC analysis. To be noted: human. The format is ADME. Put shortly:
as §2

The nature of series [24]: Drug localization in tumor of intra-operative mouse xenografted with human HT-29/Luc cells at 40 mg/kg, iv measured over 7 hrs post dose by fluorescence imaging assay. The class given is ADME, organism-based, Neoplasm. Particulars: in vivo.

`COc1cc(-c2nc(NC(=O)OCC3=CCCCC3=O)cc3c2[nH]c2ccccc23)cc(OC)c1OC`: in series [1], the 50% lethal dose (LD50) (in general, the dose at which mortality reaches 50%) at 336 h was determined as 475 mg/kg. The Drug metabolism entry is “Metabolite_Notdetected” in series [2]; “Metabolite_Notdetected” in series [6]; “Metabolite_Notdetected” in [12]; “Metabolite_Notdetected” in [17]; “Metabolite_Notdetected” in series [19]; “Metabolite_Detected” in series [21]. The Drug metabolism result in series [22] and in series [23] was “Metabolite_Notdetected” in each case. In addition, the Activity result in series [3] was “Dose-dependent effect”; in series [5], “Dose-dependent effect”; in series [9], “Dose-dependent effect”; in [10], “Non-Toxic”; in series [13], “Non-Toxic”; in series [14], “Dose-dependent effect”. Also, the Activity entry in series [15] was “Non-Toxic”; in series [16] it was 67.7%; in [18], “Non-Toxic”. In addition, the outcome in [4] and in series [8] was Active. Further, the Drug uptake result in [7], in [20] and in [24] was “Active” throughout. Moreover, in series [11], the concentration for half-maximal inhibition (IC50) (in general, the concentration needed to halve the response being measured) came to 1570 nM.
